≈ marks a conversion by molar mass, not a printed value.
How the values were obtained:
[1] = tested on: Mycobacteroides abscessus; experiment: Antimycobacterial activity against Mycobacterium abscessus ATCC 19977 after 7 days by serial dilution method; assay type: functional
In short: (§1)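 Serial dilution in in-house Sula semisynthetic medium, pH 6.5. Compounds added as DMSO solutions at 10 doses, final 0.05–100 µg/mL. Incubation at 37 °C, 7 days for M. abscessus and 28 days for M. tuberculosis strains. MIC taken as the lowest concentration giving visible growth inhibition, confirmed by CFU on drug-free Löwenstein-Jensen medium after further equal incubation. Repeated at least twice.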

[2] = Selectivity index, ratio of IC50 for human MONO-MAC-6 cells to MIC for Mycobacterium abscessus ATCC 19977; assay type: toxicity; settings: read-out: Selectivity Index
[3] = tested on: MONO-MAC-6; experiment: Cytostatic activity against human MONO-MAC-6 cells assessed as cell viability after 16 hrs by MTT assay; assay type: cell-based; settings: MONO-MAC-6, 16 h
In short: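 MonoMac6 cells kept in RPMI-1640 with 10% FCS, 2 mM L-glutamine and gentamycin at 37 °C, 5% CO2. Cells plated 10⁵ per well and treated after 24 h for 16 h in serum-free RPMI (1.0 v/v% DMSO), 5×10⁻² to 10² µM. MTT at 367 µg/mL final for 3.5 h, crystals dissolved in DMSO, OD540 minus OD620. Cytotoxicity % versus untreated control fitted sigmoidally for IC50. Two independent experiments, 4–8 parallels.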

[4] = tested on: Mycobacterium tuberculosis; experiment: Antimycobacterial activity against Mycobacterium tuberculosis H37Rv ATCC 27294 after 28 days by serial dilution method; assay type: functional; settings: for MIC: Mycobacterium tuberculosis, H37Rv ATCC 27294, 672 h; in short: as §1
[5] = Solubility of the compound in RPMI-1640/Sula media by spectrophotometric analysis; assay type: physicochemical
In short: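 Solubility measured under assay conditions in RPMI and Sula media with 1 v/v% DMSO. Undissolved compound removed on a PVDF filter. 120 µL filtrate mixed with 80 µL acetonitrile, and concentration measured spectrophotometrically.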

[6] = Selectivity index, ratio of IC50 for human MONO-MAC-6 cells to MIC for Mycobacterium tuberculosis H37Rv ATCC 27294; assay type: toxicity; settings: read-out: Selectivity Index
[7] = tested on: Mycobacteroides abscessus; experiment: Potency index, ratio of ciprofloxacin MIC to compound MIC for Mycobacterium abscessus ATCC 19977; assay type: functional
[8] = tested on: Mycobacteroides abscessus; experiment: Potency index, ratio of gentamicin MIC to compound MIC for Mycobacterium abscessus ATCC 19977; assay type: functional
[9] = Retention time of the compound in serum-free RPMI-1640 medium containing 10% DMSO at 0.5 mg/ml after 5 hrs by RP-HPLC analysis; assay type: physicochemical
In short: (§2)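 Stability in serum-free RPMI-1640 with 10% DMSO at 0.5 mg/ml, monitored by RP-HPLC on a C18 column. Gradient of 0.1% TFA water/acetonitrile-water, 1 ml/min, ambient temperature. Peaks identified by ESI-MS.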

[10] = Drug level in serum-free RPMI-1640 medium treated with [4-bromo-2-[[4-(trifluoromethyl)phenyl]carbamoyl]phenyl] 5-chloropyrazine-2-carboxylate at 0.75 mg/ml after 29 hrs by ESI-MS spectra analysis; assay type: physicochemical
[11] = Retention time of the compound in DMSO at 0.75 mg/ml measured at 0 min by RP-HPLC analysis; assay type: physicochemical; settings: 0 h
In short: (§3)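 Stability in DMSO at 0.75 mg/ml, monitored by RP-HPLC on a C18 4.6×150 mm column. Gradient 0–100% B (A: 0.1% TFA in water; B: 0.1% TFA in acetonitrile-water 80:20), 1 ml/min, ambient temperature. Sampled at 0 min and after 29 h, detection at 280 or 220 nm.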

[12] = Retention time of the compound in serum-free RPMI-1640 medium containing 10% DMSO at 0.5 mg/ml after 30 mins by RP-HPLC analysis; assay type: physicochemical; settings: 0.5 h; in short: as §2
[13] = Retention time of the compound in DMSO at 0.75 mg/ml measured after 29 hrs by RP-HPLC analysis; assay type: physicochemical; in short: as §3
[14] = Half life of the compound in serum-free RPMI-1640 medium at 0.75 mg/ml by RP-HPLC analysis; assay type: ADME
[15] = Mycobacteroides abscessus, ATCC 19977, 168 h

Compound | Activity [1] [CFU] | MIC [1, 15] [µM] | selectivity ratio [2] | IC50 [3] [µM] | Activity [4] [CFU] | MIC [4] [µM] | solubility [5] [µM] | selectivity ratio [6] | MIC [1] [µM] | Ratio [7] | Ratio [8] | Retention_time [9] [min] | Drug metabolism [10] | Retention_time [11] [min] | Retention_time [12] [min] | Retention_time [13] [min] | half-life at 0.75 mg/ml [14] [h]
O=C(NCCCl)Oc1ccc(Cl)cc1C(=O)Nc1ccc(Cl)c(Cl)c1 | 0 | 1.2 (≈ 0.507 µg/mL) | 3.8 | 4.6 | 2 | 1.2 (≈ 0.507 µg/mL) | < 50 | 3.8 | – | – | – | – | – | – | – | – | –
O=C(Oc1ccc(Cl)cc1C(=O)Nc1ccc(Cl)c(Cl)c1)c1cnc(Cl)cn1 | 0 | 1.1 (≈ 0.503 µg/mL) | 9.2 | 10.1 | 10 | 1.1 (≈ 0.503 µg/mL) | < 100 | 9.2 | – | – | – | – | – | – | – | – | –
CCCNC(=O)Oc1ccc(Cl)cc1C(=O)Nc1ccc(Cl)c(Cl)c1 | 0 | 1.3 (≈ 0.522 µg/mL) | 5.4 | 7 | 0 | 0.2 (≈ 0.0803 µg/mL) | < 50 | 35 | – | – | – | – | – | – | – | – | –
O=C(Oc1ccc(Cl)cc1C(=O)Nc1ccc(C(F)(F)F)cc1)c1cnc(Cl)cn1 | 0 | 5.5 (≈ 2.51 µg/mL) | 0.2 | 1.1 | 3 | 1.1 (≈ 0.502 µg/mL) | < 100 | 1 | – | – | – | – | – | – | – | – | –
GENTAMICIN | – | – | – | – | – | – | – | – | 10.5 | – | – | – | – | – | – | – | –
O=C(Nc1ccc(Cl)c(Cl)c1)c1cc(Br)ccc1O | 0 | 7 (≈ 2.53 µg/mL) | 0.5 | 3.5 | 2 | 1.4 (≈ 0.505 µg/mL) | < 100 | 2.5 | – | – | – | – | – | – | – | – | –
O=C(c1ccccc1)c1ccc(NC(=O)c2cc(Br)ccc2O)cc1 | 0 | 25.3 (≈ 10 µg/mL) | 0.9 | 21.8 | 2 | 12.7 (≈ 5.03 µg/mL) | < 50 | 1.7 | – | – | – | – | – | – | – | – | –
O=C(NCCCCl)Oc1ccc(Br)cc1C(=O)Nc1ccc(C(=O)c2ccccc2)cc1 | 0 | 38.9 (≈ 20.1 µg/mL) | 0.3 | 12.6 | 2 | 8.7 (≈ 4.49 µg/mL) | < 50 | 1.4 | – | – | – | – | – | – | – | – | –
O=C(Oc1ccc(Br)cc1C(=O)Nc1ccc(Cl)c(Cl)c1)c1cnc(Cl)cn1 | 0 | 1 (≈ 0.502 µg/mL) | 5.7 | 5.7 | 1 | 2 (≈ 1 µg/mL) | < 100 | 2.9 | – | – | – | – | – | – | – | – | –
O=C(O)c1cn(C2CC2)c2cc(N3CCNCC3)c(F)cc2c1=O [CIPROFLOXACIN] | – | 3 (≈ 0.994 µg/mL) | – | – | – | – | – | – | – | – | – | – | – | – | – | – | –
O=C(NCCCl)Oc1ccc(Br)cc1C(=O)Nc1ccc(Cl)c(Cl)c1 | 0 | 0.2 (≈ 0.0933 µg/mL) | 34.5 | 6.9 | 2 | 0.2 (≈ 0.0933 µg/mL) | < 50 | 34.5 | – | 15 | 53 | – | – | – | – | – | –
O=C(O)c1cnc(Cl)cn1 | – | > 633 | – | – | – | > 633 | < 500 | – | – | – | – | 12.3 | metabolite_detected | – | – | – | –
NNC(=O)c1ccncc1 [ISONIAZID] | 26 | 292 (≈ 40 µg/mL) | – | – | 0 | 1.17 (≈ 0.16 µg/mL) | – | – | – | – | – | – | – | – | – | – | –
O=C(NCCCCl)Oc1ccc(Br)cc1C(=O)Nc1ccc(C(F)(F)F)cc1 | 0 | 0.2 (≈ 0.0959 µg/mL) | 28.5 | 5.7 | 8 | 1 (≈ 0.48 µg/mL) | < 50 | 5.7 | – | 15 | 53 | – | – | 22.6 | 22.6 | 22.6 | 0.183
O=C(c1ccccc1)c1ccc(NC(=O)c2cc(Cl)ccc2O)cc1 | 0 | 28.5 (≈ 10 µg/mL) | 1.7 | 48 | 3 | 14.2 (≈ 5 µg/mL) | < 50 | 3.4 | – | – | – | – | – | – | – | – | –
CCCNC(=O)Oc1ccc(Cl)cc1C(=O)Nc1ccc(C(=O)c2ccccc2)cc1 | 0 | 22.9 (≈ 10 µg/mL) | 0.8 | 18.7 | 3 | 9.2 (≈ 4.02 µg/mL) | < 50 | 2 | – | – | – | – | – | – | – | – | –
O=C(NCCCl)Oc1ccc(Br)cc1C(=O)Nc1ccc(C(=O)c2ccccc2)cc1 | 0 | 40 (≈ 20.1 µg/mL) | 0.6 | 24.9 | 2 | 8 (≈ 4.01 µg/mL) | < 50 | 3.1 | – | – | – | – | – | – | – | – | –
O=C(NCCCl)Oc1ccc(Cl)cc1C(=O)Nc1ccc(C(F)(F)F)cc1 | 0 | 1.2 (≈ 0.505 µg/mL) | 6.3 | 7.6 | 1 | 0.5 (≈ 0.211 µg/mL) | < 50 | 15.2 | – | – | – | – | – | – | – | – | –
O=C(NCCCl)Oc1ccc(Cl)cc1C(=O)Nc1ccc(C(=O)c2ccccc2)cc1 | 0 | 43.6 (≈ 19.9 µg/mL) | 0.9 | 37.8 | 2 | 8.7 (≈ 3.98 µg/mL) | < 50 | 4.3 | – | – | – | – | – | – | – | – | –
O=C(Oc1ccc(Br)cc1C(=O)Nc1ccc(C(F)(F)F)cc1)c1cnc(Cl)cn1 | 0 | 5 (≈ 2.5 µg/mL) | 0.2 | 1.1 | 0 | 1 (≈ 0.501 µg/mL) | < 100 | 1.1 | – | – | – | 24 | – | 24 | 24 | 24 | 3.7
O=C(NCCCCl)Oc1ccc(Cl)cc1C(=O)Nc1ccc(C(F)(F)F)cc1 | 0 | 0.2 (≈ 0.087 µg/mL) | 44 | 8.8 | 1 | 0.5 (≈ 0.218 µg/mL) | < 50 | 17.6 | – | 15 | 53 | – | – | – | – | – | –
O=C(NCCCCl)Oc1ccc(Cl)cc1C(=O)Nc1ccc(C(=O)c2ccccc2)cc1 | 0 | 42.5 (≈ 20 µg/mL) | 0.4 | 16.1 | 3 | 8.5 (≈ 4.01 µg/mL) | < 50 | 1.9 | – | – | – | – | – | – | – | – | –
O=C(Nc1ccc(Cl)c(Cl)c1)c1cc(Cl)ccc1O | 0 | 3.2 (≈ 1.01 µg/mL) | 1.1 | 3.6 | 2 | 1.6 (≈ 0.507 µg/mL) | < 100 | 2.3 | – | – | – | – | – | – | – | – | –
O=C(NCCCCl)Oc1ccc(Cl)cc1C(=O)Nc1ccc(Cl)c(Cl)c1 | 0 | 1.2 (≈ 0.523 µg/mL) | 2.1 | 2.5 | 0 | 2.3 (≈ 1 µg/mL) | < 50 | 1.1 | – | – | – | – | – | – | – | – | –
O=C(NCCCl)Oc1ccc(Br)cc1C(=O)Nc1ccc(C(F)(F)F)cc1 | 0 | 4.3 (≈ 2 µg/mL) | 2.2 | 9.3 | 0 | 0.4 (≈ 0.186 µg/mL) | < 50 | 23.3 | – | – | – | – | – | – | – | – | –
O=C(Nc1ccc(C(F)(F)F)cc1)c1cc(Cl)ccc1O | 0 | 3.2 (≈ 1.01 µg/mL) | – | 5.3 | 0 | 1.6 (≈ 0.505 µg/mL) | – | – | – | – | – | – | – | – | – | – | –
O=C(NCCCCl)Oc1ccc(Br)cc1C(=O)Nc1ccc(Cl)c(Cl)c1 | 0 | 2.1 (≈ 1.01 µg/mL) | 4.5 | 9.5 | 2 | 0.4 (≈ 0.192 µg/mL) | < 50 | 23.8 | – | – | – | – | – | – | – | – | –

Source: ChEMBL document CHEMBL3612041, “Combating highly resistant emerging pathogen Mycobacterium abscessus and Mycobacterium tuberculosis with novel salicylanilide esters and carbamates” (Eur J Med Chem, 2015)
